Here are results for 31 compounds from ChEMBL document CHEMBL2331249, “Cytotoxicity of lapachol, β-lapachone and related synthetic 1,4-naphthoquinones against oesophageal cancer cells” (Eur J Med Chem, 2013).

Data set [1] can be described thus: Cytotoxicity against human WHCO1 cells after 48 hrs by MTT assay. The note with it: WHCO1, 48 h. For orientation: Formazan colour is commonly taken as a measure of viable cells.
Data set [2] in a line: Ratio of cisplatin IC50 to compound IC50 for human WHCO1 cells after 48 hrs by MTT assay.
The nature of data set [3]: Ratio of cisplatin IC50 to compound IC50 for human WHCO1 cells after 24 hrs by MTT assay. It counts as functional.
The nature of data set [4]: Cytotoxicity against human WHCO1 cells after 24 hrs by MTT assay. Conditions: WHCO1, 24 h. It counts as functional, cell-based.
Data set [5] deals with NIH3T3. Kind of data set: Cytotoxicity against mouse NIH/3T3 cells after 96 hrs by MTT assay. It counts as cell-based. Conditions: for IC50: Mus musculus, NIH3T3, 96 h; for Activity: mouse, nih3t3, 96 h. The essentials:
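NIH3T3 fibroblasts kept in DMEM with 10% heat-inactivated FCS plus penicillin/streptomycin/amphotericin at 37 °C, 9% CO2. Seeded at 1000 cells/well overnight, then exposed to 0, 10, 100, 1 000 and 10 000 nM or vehicle (0.02% v/v) for 96 h.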

In data set [6] the test system is WHCO1. Kind of data set: Induction of apoptosis in human WHCO1 cells assessed as increase in c-jun level after 6 to 24 hrs by MTT assay. The note with it: in the assay text read “by Western blot analysis” for “by MTT assay”. It counts as functional, cell-based. The method in brief:
(§1)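 Western blot of WHCO1 cells given varying concentrations for 6, 24 and 48 h, protein extracted at each time point. PARP cleavage to […] 85 kDa fragments taken as the apoptosis marker; c-Jun levels probed on the same blots.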

Data set [7] relates to WHCO1. Kind of data set: Induction of apoptosis in human WHCO1 cells assessed as PARP cleavage at 20 uM after 6 to 48 hrs by MTT assay. It counts as functional, cell-based. The note with it: in the assay text read “by Western blot analysis” for “by MTT assay”. The essentials:
as §1

The subject of data set [8] is WHCO1. As to the kind of experiment: Induction of apoptosis in human WHCO1 cells assessed as PARP cleavage at 5 to 10 uM after 6 to 48 hrs by MTT assay. It counts as functional, cell-based. The note with it: in the assay text read “by Western blot analysis” for “by MTT assay”. The method in brief:
as §1

The source made the active and inactive calls. No cut-off for these calls is given here.

The IC50 is the concentration at which inhibition is half-maximal. Read a low IC50 as higher potency. `O=C1C=C(Cc2ccccc2)C(=O)c2ccccc21` came in with an IC50 in data set [1] of 21.6 µM.

Regarding `CC1(C)CCC2=C(O1)c1ccccc1C(=O)C2=O` [LAPACHONE], in data set [2], the “Ratio IC50” value is 10. Further, the IC50 in data set [1] worked out at 1.6 µM.

For the compound `O=C(C1=CC(=O)c2ccccc2C1=O)c1ccc(Cl)cc1`, the IC50 in data set [1] is 72.9 µM.

In the case of `O=C1C=C(C(O)c2ccc3ccccc3c2)C(=O)c2ccccc21` (stereo not given), in data set [3], the “Ratio IC50” value is on record as 2. The midpoint of inhibition in data set [4], the IC50, lay at 2.4 µM.

In the case of `O=C1C=C(C(O)c2ccoc2)C(=O)c2ccccc21` (stereo not given), in data set [2], the “Ratio IC50” value is listed as 2. Also, the IC50 in data set [1] came out at 10.9 µM.

Regarding `O=C1C=C(c2ccccc2)C(=O)c2ccccc21`, in data set [2], the “Ratio IC50” value is 2. For the same compound, 11.7 µM corresponded to half-maximal inhibition in data set [1] (IC50).

Turning to `O=C1C=C(C(O)c2cccc(F)c2)C(=O)c2ccccc21` (stereo not given), the “Ratio IC50” value in data set [2] was 2. Further, the IC50 in data set [5] was 82 µM; in data set [1], 5.5 µM.

As for `O=C1C=C([C@H](O)c2ccccc2)C(=O)c2ccccc21`, in data set [6], the Activity result was “Dose-dependent effect”. Moreover, the outcome in data set [7] was Active. Further, the result in data set [8] was inactive. In data set [1], this compound came in with an IC50 of 4.3 µM.

On to `O=C1C=C(C(O)c2ccc(F)cc2)C(=O)c2ccccc21` (stereo not given), for which the “Ratio IC50” value in data set [2] came to 2. The IC50 in data set [5] came out at 11.7 µM; in data set [1] it was 5.1 µM.

`CC(C)=CCC1=C(O)C(=O)c2ccccc2C1=O` [LAPACHOL]: in data set [1], the IC50 is 24.1 µM.

`CC(O)C1=CC(=O)c2ccccc2C1=O` (stereo not given) came in with a half-maximal inhibitory concentration (IC50) in data set [1] of 6.4 µM.

`O=C(C1=CC(=O)c2ccccc2C1=O)c1cccc(Cl)c1` came in with an IC50 in data set [1] of 94.8 µM.

In turn, `CC(C)=CC(O)C1=CC(=O)c2ccccc2C1=O` (stereo not given) returned a concentration for half-maximal inhibition (IC50) in data set [1] of 5.2 µM.

As to `O=C(C1=CC(=O)c2ccccc2C1=O)c1ccoc1`, in data set [1], the IC50 was determined as 96.9 µM.

On to `C=CC(O)C1=CC(=O)c2ccccc2C1=O` (stereo not given), for which, in data set [1], half-maximal inhibition (IC50) was put at 4.3 µM.

Regarding `CC1(C)OC2=C(CC1O)C(=O)C(=O)c1ccccc12` (stereo not given), the “Ratio IC50” value in data set [2] is 2. The half-maximal inhibitory concentration (IC50) in data set [1] worked out at 6.5 µM.

Compound `O=C(C1=CC(=O)c2ccccc2C1=O)c1cccc(F)c1` gave an IC50 in data set [1] of 94.8 µM.

In data set [1], `Cc1cc(Cl)ccc1C(=O)C1=CC(=O)c2ccccc2C1=O` gave an IC50 of 50.4 µM.

`CC1(C)CCC2=C(O1)C(=O)c1ccccc1C2=O` [ALPHA-LAPACHONE]: it took 28.7 µM to reach half-maximal inhibition in data set [1] (IC50).

With `CC1(C)CC2=C(O1)c1ccccc1C(=O)C2=O` [NOR-BETA-LAPACHONE], the “Ratio IC50” value in data set [2] is 7. Besides, the IC50 in data set [1] turned out to be 2.4 µM.

Turning to `O=C1C=C(C(O)c2ccccc2)C(=O)c2ccccc21` (racemic), the Activity result in data set [6] is “Dose-dependent effect”; in data set [5], “Non-toxic”. In data set [2], the “Ratio IC50” value was 11. Besides, the outcome in data set [7] was Active. Besides, in data set [8], the outcome was inactive. In data set [1], this compound showed an IC50 of 3.9 µM.

Turning to `Cc1cc(Cl)ccc1C(O)C1=CC(=O)c2ccccc2C1=O` (stereo not given), the “Ratio IC50” value in data set [2] amounted to 2. In addition, the IC50 in data set [5] was found to be 7.4 µM; in data set [1], 3.4 µM.

Take `O=C(CCc1ccccc1)C1=CC(=O)c2ccccc2C1=O`: in data set [1], inhibition was half-maximal at 83.7 µM (IC50).

For the compound `O=C1C=C(C(O)CCc2ccccc2)C(=O)c2ccccc21` (stereo not given), the “Ratio IC50” value in data set [2] came out at 2. This compound gave a concentration for half-maximal inhibition (IC50) in data set [1] of 4.8 µM.

Take `O=C(C1=CC(=O)c2ccccc2C1=O)c1ccc(F)cc1`: in data set [1], the IC50 turned out to be 74.9 µM.

In turn, `O=C(C1=CC(=O)c2ccccc2C1=O)c1ccccc1` yielded an IC50 in data set [1] of 63.4 µM.

Turning to `O=C1C=C(C(O)c2cccc(Cl)c2)C(=O)c2ccccc21` (stereo not given), the “Ratio IC50” value in data set [2] is reported as 2. The Activity result in data set [5] is listed as “Non-toxic”. Besides, in data set [1], the midpoint of inhibition, the IC50, lay at 7.3 µM.

As to `O=C1C=C(C(O)c2ccc(Cl)cc2)C(=O)c2ccccc21` (stereo not given), the “Ratio IC50” value in data set [2] was determined as 2. Also, the Activity entry in data set [5] is on record as “Non-toxic”. For the same compound, in data set [1], half-maximal inhibition (IC50) required 3 µM.

`O=C1C=C([C@@H](O)c2ccccc2)C(=O)c2ccccc21`: the Activity entry in data set [6] was “Dose-dependent effect”. In addition, the result in data set [7] was Active. Moreover, the result in data set [8] was inactive. The compound further showed an IC50 in data set [1] of 3.8 µM.

In data set [1], `CC(C)=CCC1=CC(=O)c2ccccc2C1=O` [DEOXYLAPACHOL] came in with a half-inhibitory concentration (IC50) of 15 µM.

Consider `CC1(C)OC2=C(CC1Br)C(=O)C(=O)c1ccccc12` (stereo not given), for which the “Ratio IC50” value in data set [2] amounted to 9. Besides, in data set [1], it took 1.8 µM to reach half-maximal inhibition (IC50).
